Assay results from ChEMBL document CHEMBL1122744, “2-Chloroethyl (methylsulfonyl)methanesulfonate and related (methylsulfonyl)methanesulfonates. Antineoplastic activity in vivo” (J Med Chem, 1984).

Legend:
Mus musculus [1] = test: Change in weight by day 5, obtained by subtracting treated groups of animals minus control groups of animals at dose 75 mg/kg in exp2.; assay type: functional
Method in brief: (§1)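 Mice were inoculated ip with 10^6 P388 leukemia cells on day 0 and weighed 19–22 g that day. Compound was given ip once daily on days 1–5, within about 5 min of preparing the solution or suspension, to groups of six (occasionally five). Thirty inoculated untreated mice served as controls. The value is the average weight change of treated mice minus that of controls on day 5.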

Mus musculus [2] = test: Change in weight by day 5, obtained by subtracting treated groups of animals minus control groups of animals at dose 22 mg/kg in exp3.; assay type: functional; method in brief: as §1
Mus musculus [3] = test: Change in weight by day 5, obtained by subtracting treated groups of animals minus control groups of animals at dose 22 mg/kg in exp5; assay type: functional; method in brief: as §1
Mus musculus [4] = test: Change in weight by day 5, obtained by subtracting treated groups of animals minus control groups of animals at dose 22 mg/kg in exp6; assay type: functional; method in brief: as §1
Mus musculus [5] = test: Change in weight by day 5, obtained by subtracting treated groups of animals minus control groups of animals at dose 100 mg/kg in exp2.; assay type: functional; method in brief: as §1
Mus musculus [6] = test: Change in weight by day 5, obtained by subtracting treated groups of animals minus control groups of animals at dose 33 mg/kg in exp4.; assay type: functional; method in brief: as §1
Mus musculus [7] = test: Change in weight by day 5, obtained by subtracting treated groups of animals minus control groups of animals at dose 50 mg/kg in exp4.; assay type: functional; method in brief: as §1
Mus musculus [8] = test: Mortality by day 5 expressed as number of mice died to the total treated at dose 100 mg/kg in exp8*-Mortality was 3/6 by day 6; 2/6; assay type: ADME, organism-based; parameters: dose 100 mg/kg; conditions: in vivo
Mus musculus [9] = test: Mortality by day 5 expressed as number of mice died to the total treated at dose 150 mg/kg in exp2; 5/5; assay type: ADME, organism-based; parameters: dose 150 mg/kg; conditions: in vivo
Mus musculus [10] = test: Change in weight by day 5, obtained by subtracting treated groups of animals minus control groups of animals at dose 100 mg/kg in exp1; assay type: functional; method in brief: as §1
Mus musculus [11] = test: Median survival time of the treated control groups, in which there are no 30-day survivors at dose 22 mg/kg in exp6; assay type: functional
Mus musculus [12] = test: Median survival time of the treated control groups, in which there are no 30-day survivors at dose 100 mg/kg in exp1; assay type: functional
Mus musculus [13] = test: Mortality by day 5 expressed as number of mice died to the total treated at dose 200 mg/kg in exp8; 6/6; assay type: ADME, organism-based; parameters: dose 200 mg/kg; conditions: in vivo
Mus musculus [14] = test: Mortality by day 5 expressed as number of mice died to the total treated at dose 22 mg/kg in exp3; 0/5; assay type: ADME, organism-based; parameters: dose 22 mg/kg; conditions: in vivo
Mus musculus [15] = test: Mortality by day 5 expressed as number of mice died to the total treated at dose 50 mg/kg in exp2; 0/5; assay type: ADME, organism-based; parameters: dose 50 mg/kg; conditions: in vivo
Mus musculus [16] = test: Median survival time of the treated control groups, in which there are no 30-day survivors at dose 33 mg/kg in exp2; assay type: functional
Mus musculus [17] = test: Median survival time of the treated control groups, in which there are no 30-day survivors at dose 33 mg/kg in exp5; assay type: functional
Mus musculus [18] = test: Median survival time of the treated control groups, in which there are no 30-day survivors at dose 33 mg/kg in exp7; assay type: functional
Mus musculus [19] = test: Median survival time of the treated control groups, in which there are no 30-day survivors at dose 50 mg/kg in exp1; assay type: functional
Mus musculus [20] = test: Median survival time of the untreated control groups, in which there are no 30-day survivors at dose 50 mg/kg in exp5; assay type: functional
Mus musculus [21] = test: Median survival time of the untreated control groups, in which there are no 30-day survivors at dose 22 mg/kg in exp7; assay type: functional
Mus musculus [22] = test: Median survival time of the untreated control groups, in which there are no 30-day survivors at dose 33 mg/kg in exp3; assay type: functional
Mus musculus [23] = test: Median survival time of the untreated control groups, in which there are no 30-day survivors at dose 50 mg/kg in exp1; assay type: functional
Mus musculus [24] = test: Median survival time of the treated control groups, in which there are no 30-day survivors at dose 50 mg/kg in exp6; assay type: functional
Mus musculus [25] = test: Median survival time of the untreated control groups, in which there are no 30-day survivors at dose 100 mg/kg in exp2; assay type: functional
Mus musculus [26] = test: Median survival time of the untreated control groups, in which there are no 30-day survivors at dose 100 mg/kg in exp8; assay type: functional
Mus musculus [27] = test: Median survival time of the untreated control groups, in which there are no 30-day survivors at dose 150 mg/kg in exp2; assay type: functional
Mus musculus [28] = test: Median survival time of the untreated control groups, in which there are no 30-day survivors at dose 200 mg/kg in exp1; assay type: functional
Mus musculus [29] = test: Median survival time of the untreated control groups, in which there are no 30-day survivors at dose 200 mg/kg in exp8; assay type: functional
[30] = Ratio of median survival times for non-survivors at dose 50 mg/kg in exp8; assay type: functional
[31] = Ratio of number of 30-day survivors to the total treated mice at dose 50 mg/kg in exp8; 4/6; assay type: functional
[32] = Ratio of number of 30-day survivors to the total treated mice at dose 50 mg/kg in exp4; 6/6; assay type: functional
[33] = Ratio of number of 60-day survivors to the total treated mice at dose 33 mg/kg in exp4; 0/6; assay type: functional
[34] = Ratio of number of 60-day survivors to the total treated mice at dose 50 mg/kg in exp4; 6/6; assay type: functional
[35] = Ratio of number of 60-day survivors to the total treated mice at dose 50 mg/kg in exp8; 2/6; assay type: functional
[36] = Ratio of median survival times for non-survivors at dose 100 mg/kg in exp8*-toxic; assay type: functional
Method in brief: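 Mice were inoculated ip with 10^6 P388 leukemia cells on day 0. Groups of six (occasionally five) were dosed ip qd on days 1–5 with fresh suspensions; 30 mice served as untreated controls. Deaths were recorded daily up to day 60. T/C% compares the median survival of treated non-survivors (<60 days) with the control median. Medians used grouped data when there were no 30-day survivors, otherwise ungrouped data. t = toxic.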

[37] = Ratio of median survival times for non-survivors at dose 22 mg/kg in exp5; assay type: functional
[38] = Ratio of median survival times for non-survivors at dose 33 mg/kg in exp5; assay type: functional
[39] = Ratio of median survival times for non-survivors at dose 33 mg/kg in exp6; assay type: functional
[40] = Ratio of median survival times for non-survivors at dose 33 mg/kg in exp7; assay type: functional
Mus musculus [41] = test: Median survival time of the untreated control groups, in which there are no 30-day survivors at dose 50 mg/kg in exp7; assay type: functional
Mus musculus [42] = test: Mortality by day 5 expressed as number of mice died to the total treated at dose 33 mg/kg in exp2; 0/5; assay type: ADME, organism-based; parameters: dose 33 mg/kg; conditions: in vivo

## CS(=O)(=O)CS(=O)(=O)OCCCl
Mus musculus [1]
  Change in weight: -4.2
Mus musculus [2]
  Change in weight: -1.3
Mus musculus [3]
  Change in weight: -1.3
Mus musculus [4]
  Change in weight: -1.4
Mus musculus [5]
  Change in weight: -4.1
Mus musculus [6]
  Change in weight: -2.6
Mus musculus [7]
  Change in weight: -3
Mus musculus [8]
  Mortality: 2
Mus musculus [9]
  Mortality: 5
Mus musculus [10]
  T-C: -4 g
Mus musculus [11]
  Median survival time: 20.8
Mus musculus [12]
  Median survival time: 17
Mus musculus [13]
  Mortality: 6
Mus musculus [14]
  Mortality: 0
Mus musculus [15]
  Mortality: 0
Mus musculus [16]
  Median survival time: 23.5
Mus musculus [17]
  Median survival time: 25.7
Mus musculus [18]
  Median survival time: 22.3
Mus musculus [19]
  Median survival time: 31.5
Mus musculus [20]
  Median survival time: 12
Mus musculus [21]
  Median survival time: 10.7
Mus musculus [22]
  Median survival time: 11.1
Mus musculus [23]
  Median survival time: 11.2
Mus musculus [24]
  Median survival time: 43.5
Mus musculus [25]
  Median survival time: 11.2
Mus musculus [26]
  Median survival time: 11
Mus musculus [27]
  Median survival time: 11.2
Mus musculus [28]
  Median survival time: 11.2 days
Mus musculus [29]
  Median survival time: 11
[30]
  Ratio: 273
[31]
  Ratio: 4
[32]
  Ratio: 6
[33]
  Ratio: 0
[34]
  Ratio: 6
[35]
  Ratio: 2
[36]
  Ratio: 55
[37]
  Ratio: 161
[38]
  Ratio: 214
[39]
  Ratio: 179
[40]
  Ratio: 179
Mus musculus [41]
  Median survival time: 13
Mus musculus [42]
  Mortality: 0
